HSP90 refold inh = blocks HSP90-mediated luciferase refolding in reticulocyte lysate; inhibition, % at 5.6 µM; AID 1789; 290,000 tested, 0.91% active; Rabbit reticulocyte lysate, luciferase refolding luminescence, 3 h;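 active = inhibition above the screen-wide mean plus 3 SD, computed separately per campaign, cut at about 16% in these data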;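 note: inhibitors lower the luminescence because luciferase stays unfolded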
HCV NS3 hel inh = HCV NS3 helicase inhibition | inhibition, % at 10.9 µM | 290,000 tested, 0.56% active | NS3 helicase DNA unwinding, Cy5 molecular beacon fluorescence | AID 1800;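 active = inhibition above the mean of all tested compounds plus 3 SD, set per campaign, cut at about 35% in these data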
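Measured by: Cy5 fluorescence, 0 and 60 min reads / Assay system: NS3 helicase fragment of HCV / Control set: low DMSO, high thioflavine S at 110 µM / Times: 1 h reaction at 25 °C, ATP-initiated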
core dimer inh = HCV core protein dimerization inhibition | 300,000 tested, 0.33% active | AID 1899 | inhibition, % at 5 µM | TR-FRET GST/Flag-core106 dimerization, 1536-well;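 active = inhibition above the mean of all tested compounds plus 3 SD, set per screening campaign, cut at about 45% in these data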
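System – GST-tagged and Flag-tagged HCV core protein residues 1-106 · Repeats – one well for each compound · Technique – TR-FRET 671 and 617 nm emission · Doses – one concentration, 5 µM, in 0.5% DMSO · Times – 4 h, 22.5 °C incubation · Also added – Eu donor and XL665 acceptor anti-tag antibodies · Measure – percent inhibition of core106 dimerization signal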
HSF1 inh = HSF1 inhibition; 300,000 tested, 0.77% active; NIH3T3-HGL HSE-luciferase, MG132-induced, luminescence 8 h; active compounds read low; activity change, negative = inhibition, % at 7.5 µM (by protocol);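 active = more than half of replicate wells show activity change below -50%, luminescence cut by over half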;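 note: luciferase reports HSF-1 transcriptional activity via heat shock element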
FID counter = fluorescent intercalator displacement, NS3 helicase counter-screen | DNA fluorescent intercalator displacement, fluorescence | 290,000 tested, 0.17% active | inhibition, % at 7.9 µM; in the data active = inhibition above about 37%;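 note: higher means more ethidium bromide displaced from hairpin DNA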
HSF-1 act = increases HSF-1 driven luciferase reporter signal; NIH3T3-HGL HSF-1 luciferase reporter, MG132, 8 h; 100% = twice DMSO control signal; activation, % at 9 µM; 300,000 tested, 1.7% active; AID 504408;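 active = mean replicate activation of at least 50% with a set share of replicates each reaching 50%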
HSP90 confirm = HSP90 inhibition, confirmation assay. shares compounds with HSP90 refold inh. rabbit reticulocyte lysate, luciferase refolding luminescence, 3 h. inhibition, % at 5.9 µM. 2,300 tested, 64% active; in the data active = inhibition above about 18%
FLuc counter = counter-screen for HSP90 inhibitors: inhibitors of firefly luciferase; 2,300 tested, 48% active; shares compounds with HSP90 refold inh; inhibition, % at 5.9 µM; purified native firefly luciferase, luminescence;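 active = inhibition above the mean inhibition of all tested sample wells plus 3 SD, cut at about 10% in these data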
Target sequence (P08659 whole entry, looked up): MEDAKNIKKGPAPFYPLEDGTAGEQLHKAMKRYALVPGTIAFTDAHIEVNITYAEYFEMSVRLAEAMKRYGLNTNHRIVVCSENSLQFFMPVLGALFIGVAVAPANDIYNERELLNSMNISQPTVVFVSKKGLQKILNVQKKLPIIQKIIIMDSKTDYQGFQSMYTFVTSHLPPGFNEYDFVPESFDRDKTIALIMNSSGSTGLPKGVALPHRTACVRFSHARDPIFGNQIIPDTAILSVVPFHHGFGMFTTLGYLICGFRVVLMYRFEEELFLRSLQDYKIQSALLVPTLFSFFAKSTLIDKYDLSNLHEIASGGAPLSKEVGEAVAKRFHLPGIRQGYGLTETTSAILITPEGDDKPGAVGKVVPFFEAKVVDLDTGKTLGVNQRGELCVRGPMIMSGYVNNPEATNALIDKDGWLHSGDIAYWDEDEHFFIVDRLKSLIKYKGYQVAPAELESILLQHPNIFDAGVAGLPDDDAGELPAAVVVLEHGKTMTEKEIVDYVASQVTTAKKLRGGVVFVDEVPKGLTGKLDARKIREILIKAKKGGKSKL
Hits are given with their value; 0 = inactive; ? = inconclusive; - = no result shown. A selection: hits, their analogues and other compounds. The true share with any hit is near 3.9%.

SMILES	HSP90 refold inh	HCV NS3 hel inh	core dimer inh	HSF1 inh	FID counter	HSF-1 act	HSP90 confirm	FLuc counter
O=C(Nc1nc2ccccc2s1)c1ccc(OCC2CCCO2)cc1 (stereo unspecified)	19.3	0	0	0	0	0	38.9	33.4
CCn1c(C)nc2cc(C(=O)NNC(=S)Nc3ccccc3)ccc21	34.1	0	0	-67.0	0	0	31.6	26.7
O=C(CSc1nnc(Cc2ccccc2)n1-c1cccc(Cl)c1)N1CCOCC1	0	0	0	0	0	0	-	-
Cc1ccc(-n2nnc(-c3nccn3C)n2)cc1	33.0	0	0	0	0	0	49.5	37.4
CCCCC1=CC2=CC(=O)C(C)(OC(=O)CC)C(=O)C2=CO1 (stereo unspecified)	-	-	0	0	-	0	-	-
NS(=O)(=O)c1ccc(CNS(=O)(=O)c2cc(C(=O)O)ccc2Cl)cc1	0	0	0	0	0	0	-	-
CCOC(=O)c1c(-c2ccccc2)csc1NC(=O)c1cc(S(=O)(=O)N2CCOCC2)ccc1C	0	0	0	0	0	0	-	-
O=C(Nc1ccc(Cl)cc1)OCc1cn(-c2ccccc2)nn1	0	0	0	0	0	0	-	-
COc1ccccc1C(=O)Nc1nc2ccccc2[nH]1	98	0	0	-83	0	0	97	92
COc1ccccc1NC(=O)NNC(=O)c1ccc2ccccc2c1	0	0	-	0	0	0	-	-
Cc1ccc(C2NC(=O)NC3=C2CCc2ccccc23)cc1 (stereo unspecified)	23	0	0	-	0	-	52	67
Cc1nc2cc(NC(=O)Nc3ccccc3Cl)ccc2n1C	31.9	0	0	0	0	0	58.9	38.4
CCOc1ccc(OCc2cccc(C(=O)N3CCCC3)c2)cc1	21	0	0	-51	0	0	30	26
Cn1cc(/C=N/Nc2ccccc2)c2ccccc21	0	0	0	0	0	0	-	-
COc1ccc(CCNC(=O)CC(Cc2ccccc2)C(=O)O)cc1OC (stereo unspecified)	0	0	0	0	0	0	-	-
O=C(NCc1ccccc1)C(=O)Nc1cccc(C(=O)O)c1	41.9	0	0	0	0	0	71.3	73.3
O=c1c2ccccc2cnn1Cc1nnc(-c2cccs2)o1	19	0	0	0	0	0	0	0
Cc1cccc(/C=N/NC(=O)c2ccc3c(c2)OCCO3)c1O	32	0	0	0	0	0	59	52
NC(=O)c1c(NC(=O)c2ccccc2)sc2c1CCC2	0	0	0	0	0	0	-	-
O=C(O)c1cccc(OCc2ccccc2Cl)c1	27.6	0	0	0	0	0	52.7	27.2
Cn1c2ccccc2c(=O)c2ccc(C#Cc3ccccn3)cc21	0	0	0	0	0	0	-	-
Cc1cccc(COc2ccc(/C=N/NC(=O)c3nnn(-c4nonc4N)c3C)cc2)c1	0	0	0	0	0	0	-	-
Cc1cccc(/C=N/Nc2ccc3ccccc3n2)c1	66	0	0	0	0	0	85	84
COc1cc(C(=O)N(C)CC2CCN(CCc3cccc(C(F)(F)F)c3)CC2)ccc1C	0	0	0	0	0	0	-	-
c1csc(-c2ccc(N3CCOCC3)nn2)c1	27.6	0	0	0	0	0	33.8	16.6
SMILES	HSP90 refold inh	HCV NS3 hel inh	core dimer inh	HSF1 inh	FID counter	HSF-1 act	HSP90 confirm	FLuc counter
O=C(NCc1ccncc1)NC1CCCCC1	0	0	0	0	0	0	-	-
CCOC(=S)SCc1cn2cccc(C)c2n1	0	0	0	0	0	0	-	-
CCOC(=O)Nc1ccc2c(c1)N(C(=O)CCN(CC)CC)c1ccccc1CC2	26	0	0	0	0	0	0	0
Cc1ccc(CC(C(=O)O)C(C)C(=O)Nc2ccc(F)cc2)cc1 (stereo unspecified)	0	0	-	0	0	0	-	-
CC(=O)c1ccc(NC(=O)c2cnn3ccccc23)cc1	42	0	0	?	0	0	63	12
O=C(CSc1nc2ccccc2c(=O)n1NC(=O)c1ccccc1)c1ccccc1	36.5	0	0	0	0	0	0	0
Cc1cccc(OCC(=O)Nc2cc(NC(=O)COc3cccc(C)c3C)cc(C(=O)O)c2)c1C	0	0	0	0	0	0	-	-
COc1ccc2c(c1)c1nc3ccccc3nc1n2CCCN1C(=O)c2ccccc2C1=O	0	0	0	0	0	0	-	-
Cc1cccn2c(CN3CCCN(C=O)CC3)c(C(=O)N(C)CCc3ccccc3)nc12	0	0	0	0	0	0	-	-
COc1cccc2cc(-c3nc4ccccc4o3)c(=O)oc12	18.6	0	0	0	0	0	18.1	0
COc1ccc(C(=O)Nc2ccc3ccccc3n2)c(OC)c1OC	41	0	0	0	0	0	68	65
CCOc1ccc(-c2nc(CN3CCCC(C(=O)N4CCOCC4)C3)c(C)o2)cc1 (stereo unspecified)	18.5	0	0	0	0	0	24.4	0

Screening data: PubChem BioAssay, several laboratories
